Results pooled from the literature.
Compare with care: the assays were run in different laboratories. Values after ≈ are worked out from the molar mass of the structure shown.

With `COc1ccc(S(=O)(=O)c2ccc(C)cc2)c(OC)c1OC` the IC50 was 91.7 µM (Leishmania braziliensis; parasite growth, MTT; 24 h, promastigote).
For `COc1ccc(Nc2c(-c3ccc4c(c3)OCO4)nc3ncccn23)cc1`, the IC50 was > 100 µM (Leishmania amazonensis; parasite growth, MTT; 72 h, promastigote).
`Cc1cccc2cc(CNCC3(N4CCCC4)COC3)cnc12` has a viability of 92.1% (T98G; cell growth or viability; 30 µM, 48 h).
With `CC1=NN(CNC(=O)c2ccccc2)C(=O)C1=NNn1c(-c2ccccc2)nc2ccccc2c1=O` the MIC was 104 µM (≈ 49.8 µg/mL) (Trichophyton rubrum; microbial growth, broth dilution).
`COc1cccc(-c2nc3ncccn3c2NC(C)(C)CC(C)(C)C)c1` has an IC50 of 17 µM (Leishmania amazonensis; parasite growth, MTT; 72 h, promastigote).
`O=C1NN=C(N=Cc2ccc(O)cc2O)C1=NNn1c(-c2ccccc2)nc2ccccc2c1=O` gave an MIC of 53.5 µM (≈ 25 µg/mL) (Trichophyton rubrum; microbial growth, broth dilution).
For `COc1ccc(Sc2ccc(C)cc2)c(OC)c1OC`, the IC50 was 40.3 µM (Leishmania braziliensis; parasite growth, MTT; 24 h, promastigote).
The EC50 of `O=C(Nc1ccccc1-c1ccc(F)c(F)c1)c1nccnc1C(F)(F)F` is reported as 0.2 µg/mL (≈ 0.527 µM) (Rhizoctonia solani; microbial growth).
`Cc1[nH]c(C)c(C(F)(F)F)c(=O)c1-c1ccc(Oc2ccc(OC(F)(F)F)cc2)cc1` has an IC50 of > 10 µM (HEK293; cell growth or viability).
With `Clc1ccccc1-c1ccc(CNCC2(N3CCCC3)COC2)o1` the viability was 80.6% (GBM6; cell growth or viability; 30 µM, 48 h).
`Cc1ccc(/C=C2/SC(=Nc3ccccc3)NC2=O)c(C)c1` gave an IC50 of > 10 µM (HEK293; cell growth or viability).
`c1cnc2nc(-c3ccc4c(c3)OCO4)c(NCCN3CCOCC3)n2c1` gave an IC50 of > 100 µM (Leishmania amazonensis; parasite growth, MTT; 72 h, promastigote).
`CCOC(=O)c1cn(CC)c2cc(N3CCCCCC3)c(F)cc2c1=O` has an IC50 of > 10 µM (HEK293; cell growth or viability).
For `CC1=NN(CNC(=O)c2ccccn2)C(=O)C1=NNn1c(-c2ccccc2)nc2ccccc2c1=O`, the MIC was 104 µM (≈ 50 µg/mL) (Trichophyton rubrum; microbial growth, broth dilution).
For `CCCCc1nc2ncccn2c1NC(C)(C)CC(C)(C)C`, the IC50 was 47.8 µM (Leishmania amazonensis; parasite growth, MTT; 72 h, promastigote).
`Cc1[nH]cc(Br)c(=O)c1-c1ccc(Oc2ccccc2)cc1` has an IC50 of > 10 µM (HEK293; cell growth or viability).
